Results from ChEMBL document CHEMBL4364290, “Light-controlled inhibition of BRAFV600E kinase” (Eur J Med Chem, 2019).
Activity calls are given as the source filed them. No cut-off for these calls is given here.

Columns and labels:
[1] = Drug isomerization in bovine plasma at 10 uM measured after 20 hrs at 37 degC by LCMS analysis; assay type: ADME, cell-free, Bos taurus; details: cattle
[2] = Half life of the compound in pH 7.5 tris HCl buffer at 2 mg/ml measured at room temperature under 365 nm light irradiation using trans-isomer form of compound by 1H-19F NMR spectroscopic analysis
How it was run: (§1)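 Cis isomer generated by 365 nm irradiation to PSS; half-life of thermal cis-to-trans relaxation followed at room temperature in DMSO, in BRAF assay buffer, or in 1:1 BRAF assay buffer/acetonitrile where solubility required.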

[3] = target: T1, Serine/threonine-protein kinase B-raf (Homo sapiens, UniProt P15056, V600E); assay: Inhibition of human recombinant N-terminal GST/His6-tagged BRAF V600E mutant (Q417 to H766 residues) expressed in Sf9 insect cells using MEK1 as substrate measured after 1 hr using light irradiated compound at 365 nm for 45 mins by Western blot analysis
[4] = Drug re-isomerization in DMSO-d6 assessed as cis isomer level at PSS at 2 mg/ml measured after 20 hrs under dark condition at room temperature using irradiated compound by 1H-NMR spectroscopic analysis
[5] = Thermal re-isomerization in bovine plasma assessed as trans-isomer formation at 10 uM measured after 1 hr at 37 degC using pre-irradiated compound at 365 nm light for 1 hr by LCMS analysis; assay type: ADME, cell-free, Bos taurus; details: cattle
[6] = Half life of the compound in DMSO-d6 at 2 mg/ml measured at room temperature under 365 nm light irradiation using trans-isomer form of compound by 1H-19F NMR spectroscopic analysis; how it was run: as §1
[7] = test system: Serine/threonine-protein kinase B-raf (Homo sapiens), P15056 [V600E]; assay: Inhibition of BRAF V600E mutant in human SK-MEL-28 using peptide as substrate using irradiated compound at 365 nm light for 45 mins by STK-Pamchip array-based method; assay type: cell-based
How it was run: (§2)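 SK-Mel-28 cell lysates treated with DMSO control or inhibitor, either dark (thermally adapted) or irradiated with 365 nm light; kinase activity profiled on PamGene STK peptide chips.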

[8] = target: T1, Serine/threonine-protein kinase B-raf; assay: Inhibition of human recombinant N-terminal GST/His6-tagged BRAF V600E mutant (Q417 to H766 residues) expressed in Sf9 insect cells using MEK1 as substrate measured after 1 hr using preheated compound at 60 degC for 30 mins by Western blot analysis
[9] = Stability of the compound in DMSO-D6 at 2 mg/ml by 1H-19F NMR analysis; assay type: physicochemical; details: read-out: Stability
[10] = Drug isomerization in DMSO-d6 irradiated at 365 nm assessed as cis isomer level at PSS at 2 mg/ml measured after 90 mins under room temperature by 1H and 19F-NMR spectroscopic analysis
[11] = Drug isomerization in DMSO-d6 assessed as cis isomer level at PSS at 2 mg/ml irradiated at 365 nm light measured immediately by 1H-NMR spectroscopic analysis
[12] = Drug isomerization in DMSO-d6 irradiated at 365 nm assessed as cis isomer level at PSS at 2 mg/ml measured after 30 mins under room temperature by 1H and 19F-NMR spectroscopic analysis
[13] = Absorption property of the compound in pH 7.5 tris HCl buffer assessed as maximum absorption wavelength; assay type: physicochemical
How it was run: (§3)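 λmax of the trans isomer recorded in DMSO and in BRAF assay buffer.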

[14] = Drug isomerization in DMSO-d6 irradiated at 365 nm assessed as cis isomer level at PSS at 2 mg/ml measured after 60 mins under room temperature by 1H and 19F-NMR spectroscopic analysis
[15] = Absorption property of the compound in DMSO assessed as maximum absorption wavelength; assay type: physicochemical; how it was run: as §3
[16] = Drug isomerization in DMSO-d6 irradiated at 365 nm assessed as cis isomer level at PSS at 2 mg/ml measured after 70 mins under room temperature by 1H and 19F-NMR spectroscopic analysis
[17] = Drug isomerization in DMSO-d6 irradiated at 365 nm assessed as cis isomer level at PSS at 2 mg/ml measured after 40 mins under room temperature by 1H and 19F-NMR spectroscopic analysis
[18] = Drug isomerization in DMSO-d6 irradiated at 365 nm assessed as rate of thermal relaxation measured as cis isomer level at PSS at 2 mg/ml measured after 70 hrs storage in dark at room temperature by 1H-NMR spectroscopic analysis
[19] = Half life of the compound in pH 7.5 tris HCl buffer/acetonitrile at 2 mg/ml measured at room temperature under 365 nm light irradiation using trans-isomer form of compound by 1H-19F NMR spectroscopic analysis; how it was run: as §1
[20] = Drug isomerization in DMSO-d6 irradiated at 365 nm assessed as cis isomer level at PSS at 2 mg/ml measured after 100 mins under room temperature by 1H and 19F-NMR spectroscopic analysis
[21] = Stability in bovine plasma irradiated with white light at 10 uM by LCMS analysis; assay type: ADME, cell-free, Bos taurus; details: cattle
[22] = test system: Serine/threonine-protein kinase B-raf (Homo sapiens), P15056 [V600E]; assay: Inhibition of BRAF V600E mutant in human SK-MEL-28 using peptide as substrate using preheated compound at 60 degC for 30 mins measured under dark condition by STK-Pamchip array-based method; assay type: cell-based; how it was run: as §2
[23] = Drug isomerization in bovine plasma assessed as cis-isomer formation at 10 uM irradiated with 365 nm light by LCMS analysis; assay type: ADME, cell-free, Bos taurus; details: cattle
[24] = test system: Serine/threonine-protein kinase B-raf (Homo sapiens), P15056 [V600E]; assay: Reversible inhibition of human recombinant N-terminal GST/His6-tagged BRAF V600E mutant (Q417 to H766 residues) expressed in Sf9 insect cells using MEK1 as substrate at 1 uM pre-irradiated with 365 nm light for 45 mins followed by thermal activation at 60 degC for 30 mins and subsequent light irradiation at 365 nm for 45 mins by Western blot analysis
[25] = Drug isomerization in DMSO-d6 irradiated at 365 nm assessed as cis isomer level at PSS at 2 mg/ml measured after 45 mins under room temperature by 1H and 19F-NMR spectroscopic analysis
A-375 [26] = assay: Dark toxicity against human A375 cells harboring BRAF V600E mutant assessed as reduction in cell viability at 10 uM incubated for 24 hrs using preheated compound at 60 degC for 60 mins by MTS assay; assay type: cell-based; details: a-375, 24 h, in the assay text read “30 mins” for “60 mins”
How it was run: (§4)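 A375 melanoma cells (BRAF V600E) exposed 24 h to 10 µM compound, thermally adapted or 365 nm-irradiated, versus DMSO control; viability by MTS assay.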

[27] = Stability of thermally adapted compound in bovine plasma at 10 uM after 1 hr at 37 degC by LCMS analysis; assay type: ADME, cell-free, Bos taurus; details: cattle
[28] = Drug isomerization in DMSO-d6 irradiated at 365 nm assessed as rate of thermal relaxation measured as cis isomer level at PSS at 2 mg/ml measured after 18 hrs storage in dark at room temperature by 1H-NMR spectroscopic analysis
[29] = Drug isomerization in DMSO-d6 irradiated at 365 nm assessed as cis isomer level at PSS at 2 mg/ml measured after 75 mins under room temperature by 1H and 19F-NMR spectroscopic analysis
[30] = Drug isomerization in DMSO-d6 irradiated at 365 nm assessed as cis isomer level at PSS at 2 mg/ml measured after 135 mins under room temperature by 1H and 19F-NMR spectroscopic analysis
[31] = Drug isomerization in DMSO-d6 irradiated at 365 nm assessed as cis isomer level at PSS at 2 mg/ml measured after 120 mins under room temperature by 1H and 19F-NMR spectroscopic analysis
A-375 [32] = assay: Cytotoxicity against human A375 cells harboring BRAF V600E mutant assessed as reduction in cell viability at 10 uM incubated for 24 hrs by MTS assay; assay type: functional, cell-based; how it was run: as §4
[33] = test system: Serine/threonine-protein kinase B-raf (Homo sapiens), P15056 [V600E]; assay: Inhibition of BRAF V600E mutant in human SK-MEL-28 cells using peptide substrate by STK-Pamchip array-based method; assay type: cell-based; how it was run: as §2
[34] = target: T1, Serine/threonine-protein kinase B-raf; assay: Inhibition of human recombinant BRAF V600E mutant using MEK1 as substrate measured after 1 hr by Western blot analysis
[35] = Drug isomerization in DMSO-d6 irradiated at 365 nm assessed as rate of thermal relaxation measured as cis isomer level at PSS at 2 mg/ml measured after 2.5 hrs storage in dark at room temperature by 1H-NMR spectroscopic analysis

Serine/threonine-protein kinase B-raf (Homo sapiens), P15056 [V600E], sequence (P15056 whole entry V600E, the tested form may be a part): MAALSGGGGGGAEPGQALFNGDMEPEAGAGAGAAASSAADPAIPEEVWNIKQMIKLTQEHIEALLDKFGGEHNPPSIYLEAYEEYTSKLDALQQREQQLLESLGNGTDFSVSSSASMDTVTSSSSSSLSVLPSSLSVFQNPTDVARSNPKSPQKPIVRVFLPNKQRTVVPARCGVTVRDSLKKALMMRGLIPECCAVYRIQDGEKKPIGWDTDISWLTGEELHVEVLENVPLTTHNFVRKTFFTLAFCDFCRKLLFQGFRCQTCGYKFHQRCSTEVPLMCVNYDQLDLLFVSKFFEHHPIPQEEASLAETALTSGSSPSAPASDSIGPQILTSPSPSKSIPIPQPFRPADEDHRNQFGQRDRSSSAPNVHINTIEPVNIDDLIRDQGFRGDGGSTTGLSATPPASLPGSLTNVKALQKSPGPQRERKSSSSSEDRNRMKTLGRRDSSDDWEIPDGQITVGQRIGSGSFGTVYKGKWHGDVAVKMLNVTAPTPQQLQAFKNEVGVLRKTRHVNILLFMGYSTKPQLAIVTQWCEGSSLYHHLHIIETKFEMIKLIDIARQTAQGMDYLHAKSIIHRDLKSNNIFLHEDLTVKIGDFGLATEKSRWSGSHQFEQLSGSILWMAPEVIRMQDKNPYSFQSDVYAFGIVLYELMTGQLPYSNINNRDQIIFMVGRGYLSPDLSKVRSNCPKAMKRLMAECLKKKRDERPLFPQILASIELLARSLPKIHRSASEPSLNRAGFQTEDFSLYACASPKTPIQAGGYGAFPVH
T1 sequence (P15056 2-766 V600E limits assumed): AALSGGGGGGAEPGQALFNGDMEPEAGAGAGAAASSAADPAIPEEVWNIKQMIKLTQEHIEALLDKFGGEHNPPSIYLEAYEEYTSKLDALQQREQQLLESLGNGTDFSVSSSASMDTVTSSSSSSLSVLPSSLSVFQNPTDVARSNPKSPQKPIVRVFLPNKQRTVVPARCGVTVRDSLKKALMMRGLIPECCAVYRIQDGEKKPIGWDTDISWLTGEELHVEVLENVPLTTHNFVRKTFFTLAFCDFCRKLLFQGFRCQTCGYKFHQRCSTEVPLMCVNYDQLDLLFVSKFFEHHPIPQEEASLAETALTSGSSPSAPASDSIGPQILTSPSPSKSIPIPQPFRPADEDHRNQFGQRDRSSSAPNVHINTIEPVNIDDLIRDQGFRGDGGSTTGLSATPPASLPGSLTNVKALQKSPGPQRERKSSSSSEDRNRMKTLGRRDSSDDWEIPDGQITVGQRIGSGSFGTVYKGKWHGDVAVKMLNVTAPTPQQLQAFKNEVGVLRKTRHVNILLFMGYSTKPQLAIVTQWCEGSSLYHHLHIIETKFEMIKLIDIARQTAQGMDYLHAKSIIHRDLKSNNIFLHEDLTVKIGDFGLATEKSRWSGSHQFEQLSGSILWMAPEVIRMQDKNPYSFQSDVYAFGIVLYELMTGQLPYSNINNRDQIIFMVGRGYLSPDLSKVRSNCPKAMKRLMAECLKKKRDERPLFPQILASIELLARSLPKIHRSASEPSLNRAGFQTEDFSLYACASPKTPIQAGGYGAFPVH

SMILES | IC50 [3] | IC50 [8] | remaining at 2 mg/ml [9] | Activity [13] | Activity [15] | Drug metabolism [4] | T1/2 [6] | Drug metabolism [11] | T1/2 [19] | further results
COc1n[nH]c2ncc(NC(=O)c3c(F)ccc(/N=N/c4ccccc4F)c3F)cc12 | – | 320 nM | > 95% | 331 nm | 336 nm | – | – | 71% | – | Drug metabolism [16]: 71%; Drug metabolism [17]: 68%
COc1ccccc1/N=N\c1ccc(F)c(C(=O)Nc2cnc3[nH]nc(OC)c3c2)c1F | 360 nM | – | – | – | – | – | > 24 h | – | > 24 h | Drug metabolism [28]: 79%
COc1ccc(/N=N/c2cccc(C(=O)Nc3cnc4[nH]nc(OC)c4c3)c2)cc1 | – | 100 nM | > 95% | 345 nm | 352 nm | – | – | 73% | – | Drug metabolism [10]: 94%; Drug metabolism [14]: 92%
COc1ccc(/N=N\c2cccc(C(=O)Nc3cnc4[nH]nc(OC)c4c3)c2)cc1 | 450 nM | – | – | – | – | 34% | > 10 h | – | – | T1/2 [2]: > 10 h
CCCS(=O)(=O)Nc1ccc(F)c(C(=O)c2c[nH]c3ncc(-c4ccc(Cl)cc4)cc23)c1F | – | – | – | – | – | – | – | – | – | Activity (A-375 [32]): Active
COc1n[nH]c2ncc(NC(=O)c3c(F)ccc(NS(=O)(=O)c4ccccc4)c3F)cc12 | – | – | – | – | – | – | – | – | – | inhibition [33]: Active; IC50 [34]: 22 nM; Activity (A-375 [32]): Active
COc1n[nH]c2ncc(NC(=O)c3c(F)ccc(/N=N\c4ccccc4F)c3F)cc12 | 660 nM | – | – | – | – | 51% | > 20 h | – | 5 h | Drug metabolism [35]: 50%
COc1ccccc1/N=N/c1ccc(F)c(C(=O)Nc2cnc3[nH]nc(OC)c3c2)c1F | – | 300 nM | > 95% | 327 nm | 334 nm | – | – | 88% | – | Drug metabolism [10]: 88%; Drug metabolism [14]: 88%

Second part, led by results:

IC50 [3] | IC50 [8] | remaining at 2 mg/ml [9] | Activity [13] | Activity [15] | SMILES | Drug metabolism [4] | T1/2 [6] | Drug metabolism [11] | T1/2 [19] | further results
157 nM | – | – | – | – | COc1n[nH]c2ncc(NC(=O)c3c(F)ccc(/N=N\c4ccccc4)c3F)cc12 | 36% | > 10 h | – | – | Drug metabolism [1]: Metabolite_Detected; T1/2 [2]: 5.4 h; Drug metabolism [5]: Metabolite_Detected; inhibition [7]: inactive
– | 92 nM | > 95% | 341 nm | 357 nm | COc1ccc(/N=N/c2ccc(F)c(C(=O)Nc3cnc4[nH]nc(OC)c4c3)c2F)cc1 | – | – | 96% | – | Drug metabolism [10]: 92%; Drug metabolism [12]: 60%; Drug metabolism [14]: 83%
540 nM | – | – | – | – | COc1n[nH]c2ncc(NC(=O)c3c(F)ccc(/N=N\c4ccccc4C)c3F)cc12 | – | > 70 h | – | > 24 h | Drug metabolism [18]: 62%
– | 32 nM | > 95% | 338 nm | 340 nm | COc1n[nH]c2ncc(NC(=O)c3c(F)ccc(/N=N/c4ccc(C)cc4)c3F)cc12 | – | – | 84% | – | Drug metabolism [16]: 80%; Drug metabolism [20]: 84%
– | 1680 nM | > 95% | 328 nm | 332 nm | COc1n[nH]c2ncc(NC(=O)c3c(F)ccc(/N=N/c4ccccc4)c3F)cc12 | – | – | 37% | – | Stability [21]: Unstable; Drug metabolism [1]: Metabolite_Detected; inhibition [22]: Active; Drug metabolism [10]: 55%; Stability [23]: Unstable; inhibition [24]: Active; Drug metabolism [25]: 46%; Activity (A-375 [26]): Non-Toxic; Stability [27]: Unstable
470 nM | – | – | – | – | COc1ccc(/N=N\c2ccc(F)c(C(=O)Nc3cnc4[nH]nc(OC)c4c3)c2F)cc1 | 79% | > 10 h | – | > 24 h | –
– | 1700 nM | > 95% | 334 nm | 335 nm | COc1n[nH]c2ncc(NC(=O)c3c(F)ccc(/N=N/c4ccccc4C)c3F)cc12 | – | – | 77% | – | Drug metabolism [29]: 60%; Drug metabolism [30]: 77%
– | 2600 nM | > 95% | 338 nm | 335 nm | COc1n[nH]c2ncc(NC(=O)c3c(F)ccc(/N=N/c4ccc(F)cc4)c3F)cc12 | – | – | 62% | – | Drug metabolism [10]: 58%; Drug metabolism [31]: 62%
8100 nM | – | – | – | – | COc1n[nH]c2ncc(NC(=O)c3c(F)ccc(/N=N\c4ccc(F)cc4)c3F)cc12 | 60% | > 20 h | – | > 24 h | –
9 nM | – | – | – | – | COc1n[nH]c2ncc(NC(=O)c3c(F)ccc(/N=N\c4ccc(C)cc4)c3F)cc12 | 73% | > 20 h | – | > 24 h | –
